Runt-SMMHC FRET: inhibitors of RUNX1 Runt–CBFb-SMMHC binding, primary screen, biochemical, FRET, Cerulean-Runt, Venus-CBFb-SMMHC, uHTS; Runt-related transcription factor 1 (Homo sapiens) + Core-binding factor subunit beta …; Cerulean-Runt/Venus-CBFb-SMMHC FRET ratio 530/480, 1 h; inhibition, % at 20 µM; hit rate 0.74% among 220,000; AID 1434, 2008;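 active = mean inhibition across duplicate retests at 20 µM reaching about 50%, limit read from the data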;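 also: 0% = DMSO wells and 100% = wells with excess untagged CBFb-SMMHC; inhibitors lower the FRET ratio by blocking Runt binding to CBFb-SMMHC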
Target sequence (Q01196 whole entry, looked up): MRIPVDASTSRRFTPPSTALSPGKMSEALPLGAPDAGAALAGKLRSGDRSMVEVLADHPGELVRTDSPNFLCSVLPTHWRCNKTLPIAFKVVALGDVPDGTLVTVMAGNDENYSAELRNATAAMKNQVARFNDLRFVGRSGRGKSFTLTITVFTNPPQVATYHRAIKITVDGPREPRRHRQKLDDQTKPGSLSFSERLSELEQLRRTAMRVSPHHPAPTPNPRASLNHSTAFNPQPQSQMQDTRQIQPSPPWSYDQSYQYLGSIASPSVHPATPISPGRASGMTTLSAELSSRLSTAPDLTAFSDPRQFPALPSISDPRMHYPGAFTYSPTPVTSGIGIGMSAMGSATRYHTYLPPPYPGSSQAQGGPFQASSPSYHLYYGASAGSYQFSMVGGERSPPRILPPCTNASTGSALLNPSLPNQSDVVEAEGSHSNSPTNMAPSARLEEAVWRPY
Target sequence (Q13951 whole entry, looked up): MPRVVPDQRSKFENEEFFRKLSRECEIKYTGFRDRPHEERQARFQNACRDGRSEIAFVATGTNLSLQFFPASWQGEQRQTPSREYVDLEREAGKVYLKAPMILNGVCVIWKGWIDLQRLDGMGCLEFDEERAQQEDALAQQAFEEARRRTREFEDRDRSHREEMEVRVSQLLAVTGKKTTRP
14-3-3 Bad PPI: inhibitors of 14-3-3 zeta/Bad binding, primary screen, biochemical, TR-FRET, bovine 14-3-3 zeta | TR-FRET 14-3-3zeta/Dy647-pBad peptide displacement, 1 h | inhibition, % at 21.7 µM | hit rate 0.71% among 220,000;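 active = inhibition above about 70%, limit read from the data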;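 also: 0% = full 14-3-3 plus peptide FRET controls and 100% = background without 14-3-3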
Hck Nef HTS: inhibitors of Nef-activated human Hck kinase, primary screen, biochemical, Z-Lyte FRET, 384-well, Hck-YEEI; Tyrosine-protein kinase HCK (Homo sapiens), P08631; Recombinant Hck-YEEI plus Nef, Z-Lyte FRET kinase assay; inhibition, % at 20 µM; hit rate 0.68% among 220,000;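 active = Hck-Nef kinase inhibition above about 50%, limit read from the data; inactive = inhibition below that limit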;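 also: 0% = DMSO with Hck plus Nef and 100% = Hck alone without Nef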
Runt-CBFb FRET: inhibitors of RUNX1 Runt–CBFb binding, primary screen, biochemical, FRET, Cerulean-Runt, Venus-CBFb, uHTS. Runt-related transcription factor 1 (Homo sapiens) + Core-binding factor subunit beta …. Cerulean-Runt/Venus-CBFb FRET ratio 530/480, 1 h. inhibition, % at 20 µM. hit rate 0.46% among 220,000. AID 1496, 2009;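 active = inhibition over about 50% at 20 µM in the single-dose screen, limit read from the data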;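 also: 0% = DMSO wells and 100% = excess unlabeled CBFb competitor control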
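Doses: 20 µM compound in 1% DMSO | Material: Cerulean-labeled Runt domain protein | Amount: Each fluorescent fusion protein 100 nM | Schedule: Two 1 h room-temperature incubations shielded from light | Measured by: FRET fluorescence | Evaluation: Loss of energy transfer signal | Controls: Unlabeled CBFb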
TbHK1 inh: Trypanosoma brucei hexokinase 1 inhibitors, primary screen, biochemical, G6PDH-coupled NADH absorbance, MLSCN library; AID 1430, 2008; recombinant TbHK1, G6PDH-coupled NADH A340; inhibition, % at 10 µM; hit rate 0.11% among 220,000;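 active = inhibition of 50% or more in the single-dose primary screen; inactive = inhibition below 50%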
RanGTP-Imp inh: inhibitors of RanGTP-importin-beta interaction, primary screen, biochemical, FRET, CFP-Ran, YFP-importin-beta, homogeneous | Ran GTPase (GTP-bound) - importin-beta complex | cell-free CFP-Ran/YFP-importin-beta FRET ratio | inhibition, % (no concentration beside the values) | hit rate 1.1% among 300,000;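 active = more than half of the replicate wells show a fall in the fluorescence ratio signal beyond about 16%, limit read from the data, passing the limit was not always enough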;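 also: 0% = DMSO wells and 100% = Ran loaded with GDP instead of GTP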
YIC FRET counter: YIC intramolecular FRET probe signal interference, dose response, counter-screen for RanGTP-importin-beta inhibitor project, biochemical, fluorescence FRET | Purified YIC probe, intramolecular FRET ratio YFP/CFP | shares compounds with RanGTP-Imp inh | IC50, µM | hit rate 40% among 1,000;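 active = fitted half-maximal inhibitory concentration no more than tenfold above the top dose tested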
* marks the source's active call; other numbers are inactive results; ? = inconclusive; · = no result given. This is a sample that favours compounds with a hit; in the whole collection about 2.2% have one here.

SMILES | Runt-SMMHC FRET | 14-3-3 Bad PPI | Hck Nef HTS | Runt-CBFb FRET | TbHK1 inh | RanGTP-Imp inh | YIC FRET counter
COc1ccc(CCNC(=O)c2cc3c(=O)n4cccc(C)c4nc3n(CCCN3CCOCC3)c2=N)cc1 | · | · | · | · | · | 39.4* | 4.45*
Cc1sc(NC(=O)c2oc3ccccc3c2C)c(C#N)c1C | -0.7 | 1.8 | 7.3 | 3.3 | -12.7 | 25.2* | >50
N#C/C(=C(/O)CSc1ccccn1)c1nc2ccccc2s1 | -0.6 | 13.3 | 13.4 | 6.6 | 2.1 | 20.7* | >50
C=CCN1C=CC(=CC=C(C#N)C#N)C=C1 | -49.8 | 1.3 | -3.9 | -25.8 | 1.1 | 20.9* | 16.6*
Cc1cccc2cc(C#N)c(NCCNC(=S)NCCCN3CCOCC3)nc12 | 64.1* | 8.1 | 14.6 | 39.8 | -2.5 | 18.7* | 48.1*
CCOC(=O)c1ccc(-c2ccc3c(=O)c4ccccc4n(C)c3c2)cc1F | · | · | · | · | · | 43.7* | 1.29*
C[C@H](O)c1[nH]c2cc(F)ccc2c1[C@H](C)O | · | · | · | · | · | 17.5* | >50
COc1ccc(C2NC(=S)NC3=C2CCCC3=C2SCCS2)cc1 (stereo not given) | -2.2 | -10.9 | 19.8 | -4.7 | -5.5 | 18.4* | >50
CC1(C)CCC[C@]2(C)[C@H]3CC(=O)O[C@]3(C)CC[C@@H]12 | · | · | · | · | · | 21.0* | >50
CCCc1cc(=O)[nH]c(Nc2cc(OC)ccc2OC)n1 | 0.4 | 5.3 | 3.4 | -0.1 | 0.8 | 0.7 | ·
Cc1cc(C)c(NS(=O)(=O)c2ccc3c(c2)NC(=O)CC(=O)N3)c(C)c1 | 1.0 | -15.4 | 6.1 | 2.2 | 30.3 | 7.7 | ·
O=S(=O)(Nc1nc2ccccc2nc1-[n+]1cccc(N=C([O-])c2ccccc2Cl)c1)c1ccccc1 | 75.0* | -2.5 | 10.9 | 47.8 | -14.0 | 24.0* | 6.74*
CCOc1cc(Br)c(Br)c(C=Nc2ccc(NC(C)=O)cc2)c1O | -20.2 | 44.2 | 62.6* | -4.6 | 10.0 | -6.9 | ·
O=C(Nc1cccc(N2C(=O)C=CC2=O)c1)c1cccs1 | · | · | · | · | · | 0.5 | ·
O=C(c1ccccc1)c1cc2ccc(O)cc2oc1=O | 174.0* | -2.7 | 69.3* | · | -11.1 | 27.4* | 18.2*
Cc1ccc(-c2nnn(CC(=O)N(c3ccccc3)C(C(=O)NCC3CCCO3)c3ccc(Cl)cc3)n2)cc1 (stereo not given) | 1.3 | -15.5 | 0.7 | -4.1 | -7.0 | 21.4* | >50
COc1ccc(OCc2nnc(SCC(=O)Nc3ccc(C)cc3)o2)cc1 | · | · | · | · | · | 4.6 | ·
COCC(=O)Nc1nnc(COc2ccc(Cl)cc2)s1 | -3.5 | 6.9 | 4.9 | 0.0 | 4.1 | 25.9* | >50
CCOC(=O)/C(C#N)=C/c1ccc(N2CCN(C)CC2)cc1 | 34.8 | -5.0 | 28.9 | 9.6 | -22.3 | 19.6* | 15.7*
COc1ccc(N2CSC3=C(C#N)C(c4ccc(OC)c(OC)c4)CC(=O)N3C2)c(OC)c1 (stereo not given) | 31.3 | 0.0 | 0.3 | 23.0 | -17.5 | 3.2 | ·
O=C(CN1C(=O)COc2ccc(Cl)cc21)N1CCc2ccccc21 | -0.7 | -14.8 | -0.8 | -0.2 | -1.8 | 0.8 | ·
CC(=O)N(c1ccccc1C)C1CCCC1 | 0.7 | -12.0 | 4.3 | -1.0 | -8.0 | 3.4 | ·
Cc1ccc(-n2ncc3c2CC(C)(C)CC3NC(=O)CCc2ccc(=O)[nH]n2)cc1 (stereo not given) | · | · | · | · | · | 1.1 | ·
COc1ccc(CNC(=O)c2coc(=O)c3ccccc23)c(OC)c1 | 5.1 | -7.8 | 0.3 | -0.3 | 1.3 | -1.4 | ·
COc1ccc(-c2cc(C(F)(F)F)c3c(n2)sc2c(O)cc(=O)[nH]c23)c(OC)c1 | -114.6 | -10.9 | -3.5 | -11.7 | -5.8 | -41.8 | ·
SMILES | Runt-SMMHC FRET | 14-3-3 Bad PPI | Hck Nef HTS | Runt-CBFb FRET | TbHK1 inh | RanGTP-Imp inh | YIC FRET counter
Cc1ccc(C(=O)O)cc1-c1ccc(C=C2C(=O)c3ccccc3C2=O)o1 | -17.2 | 25.3 | 39.3 | 12.4 | 2.3 | -1.4 | ·
O=C(Cn1cnc2cc([N+](=O)[O-])ccc2c1=O)Nc1ccc(Br)cc1 | -1.8 | 1.2 | 2.3 | 2.2 | -7.9 | ? | ·
Cc1cccc(Oc2nc(-c3cccc([N+](=O)[O-])c3)nc3ccccc23)c1C | 1.5 | -5.0 | -0.9 | 2.3 | -8.5 | 20.7* | >50
Cc1ccc2nc(NCCNC(=O)c3ccccc3)c(C#N)cc2c1 | · | · | · | · | · | 49.2* | 4.66*
Cc1ccc(Nc2nc(N)nc(CC#N)n2)cc1 | 4.1 | 13.9 | -0.1 | 1.9 | 1.8 | 24.5* | >50
CC1=CCC(C(=O)O)C(C(=O)Nc2ccc(-c3nc4ccc(C)cc4s3)cc2)C1 (stereo not given) | -14.3 | 17.1 | 21.6 | -28.0 | -15.9 | -2.1 | ·
Cc1noc(C)c1CSc1nc2ccccc2n1CCc1ccccc1 | -1.3 | 3.8 | 4.9 | 2.8 | -0.7 | -3.1 | ·
Cc1ccc(/C=c2\sc3nc(-c4ccccc4Br)nn3c2=O)o1 | 0.8 | -10.2 | 6.2 | 25.3 | 3.1 | -0.7 | ·
O=C(Nc1cccc(-c2nc3ccccc3s2)c1)c1cccs1 | 3.5 | -4.6 | 1.7 | -0.1 | 1.1 | 25.2* | >50
CCOc1ccc(N/C(=C(/C(Cl)=C(Cl)Cl)[N+](=O)[O-])n2cncn2)cc1 | -27.7 | 67.2 | 3.3 | -3.8 | -1.3 | -42.3 | ·
CCN(CC)S(=O)(=O)c1ccc(OC)c(NC(=O)C2CC(=O)N(c3ccc(C)cc3)C2)c1 (stereo not given) | 1.5 | -10.6 | 17.3 | -2.8 | -8.8 | 29.1* | >50
CCCn1nc(NC(=O)CC(C)C)c2cc3cccc(C)c3nc21 | · | · | · | · | · | 19.9* | 31.8*
CCN(CC)S(=O)(=O)c1ccc(NC2c3ccccc3C(=O)N2Cc2ccc3c(c2)OCO3)cc1 (stereo not given) | -3.9 | -2.3 | 0.1 | 0.7 | -0.8 | -8.3 | ·
CC1CCc2[nH]c3ccc(C(=O)NCCCOC(C)C)cc3c2C1 (stereo not given) | 7.8 | -7.8 | -5.3 | 0.4 | -6.1 | 21.8* | ·
CCCn1nc(C(=O)OCC(=O)NC(C)c2ccccc2)c2ccccc2c1=O (stereo not given) | -1.5 | -9.1 | 9.0 | -1.6 | 0.3 | 3.5 | ·
O=S(=O)(Nc1nnc(C2CCCCC2)s1)c1ccc(F)cc1 | · | · | · | · | · | 0.3 | ·
Cc1ccccc1-n1cnc2cc(NCc3cccs3)ccc21 | 5.6 | -13.0 | 0.8 | 0.5 | -3.7 | 22.3* | >50
CCC(C)(C(=O)NC1CCCCC1)N(Cc1ccco1)C(=O)c1ccccn1 (stereo not given) | -1.2 | -8.6 | 0.0 | 0.7 | 5.1 | -0.4 | ·
CCC(C)c1ccc(OCC(=O)O)cc1 (stereo not given) | -3.0 | -2.8 | 12.7 | 3.2 | 5.2 | 24.4* | >50
CNS(=O)(=O)c1cccc(C(=O)OCC(=O)N(Cc2ccccc2)C(C)(C)C)c1 | 0.5 | -10.4 | 26.3 | -1.3 | -0.1 | -0.3 | ·

Source: PubChem (several laboratories)
